Screening data deposited in PubChem BioAssay by several laboratories.
S1P4 ag – S1P4 receptor agonists, primary screen, cell-based | Sphingosine 1-phosphate receptor 4 (Homo sapiens), O95977 | hit rate 0.35% among 220,000 | S1P4-expressing cell line, agonist reporter assay | activation, % at 4.98 µM; in the data active means activation above about 11%;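 further: 0% = DMSO vehicle and 100% = reference agonist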
S1P3 antagonist – S1P3 receptor antagonists, primary screen, cell-based; CHO S1P3 NFAT-BLA reporter, FRET fluorescence, antagonist mode; inhibition, % at 4.98 µM; AID 485, 2006; hit rate 0.27% among 170,000; Sphingosine 1-phosphate receptor 3 (Homo sapiens), Q99500;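 active means inhibition above the plate cutoff, the mean inhibition of test wells on that plate plus 3 SD, cut at about 28% in these data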;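 further: cells challenged with S1P at its EC80 of 0.8 µM; blue over green emission ratio from cleaved BLA substrate after 4 h stimulation; 0% = S1P-stimulated wells and 100% = unstimulated DMSO-only wells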
S1P4 antagonist – S1P4 receptor antagonists, primary screen, cell-based; Sphingosine 1-phosphate receptor 4 (Homo sapiens), O95977; S1P4-expressing cells, antagonist mode, reporter read-out; inhibition, % at 4.98 µM; hit rate 0.26% among 220,000; in the data active means inhibition above about 29%;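 further: 0% = wells stimulated with agonist and 100% = vehicle wells without agonist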
Mdm2 ligase inh – MDM2-luciferase reporter signal enhancers, primary screen, MDM2 E3 ligase inhibitor project, cell-based, luminescence, 1536-well | hit rate 0.11% among 210,000 | signal enhancement, % at 5 µM | cell-based MDM2 ubiquitination luciferase reporter, 2 h; 0 = plate control, 100 = twice control, blank-subtracted;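 active means signal enhancement of 30% or more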;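 further: luminescence tracks abundance of the self-degrading MDM2-luciferase fusion protein; higher signal means inhibition of MDM2 E3 ligase activity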
Target sequence (Q00987 whole entry, looked up, the tested form may be a part): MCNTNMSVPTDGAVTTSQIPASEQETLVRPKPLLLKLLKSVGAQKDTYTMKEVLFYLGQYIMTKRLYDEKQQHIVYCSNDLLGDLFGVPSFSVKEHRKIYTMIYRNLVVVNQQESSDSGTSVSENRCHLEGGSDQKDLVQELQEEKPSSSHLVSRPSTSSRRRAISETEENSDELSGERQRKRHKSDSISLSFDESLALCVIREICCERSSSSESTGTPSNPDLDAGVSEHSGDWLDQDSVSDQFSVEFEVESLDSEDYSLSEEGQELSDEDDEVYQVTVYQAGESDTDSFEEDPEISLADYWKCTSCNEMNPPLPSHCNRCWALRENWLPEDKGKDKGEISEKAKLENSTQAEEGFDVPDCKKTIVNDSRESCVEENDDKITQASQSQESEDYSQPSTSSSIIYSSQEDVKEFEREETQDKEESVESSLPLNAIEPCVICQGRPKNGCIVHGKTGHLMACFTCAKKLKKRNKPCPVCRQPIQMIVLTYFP
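Assay system: stable mammalian line carrying autodegrading MDM2–luciferase fusion reporter; Input: 2000 cells in each well; Compound dosing: single-point 5 µM; Schedule: 2 h compound exposure at 37 °C; Signal: SteadyLite luciferase luminescence after 15 min room-temperature reagent incubation; Evaluation: % luminescence enhancement versus blank-corrected plate control mean; Benchmarks: plate controls and plate blanks.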
Lmaj promast – Leishmania major promastigote growth inhibition, primary screen | Leishmania major promastigotes, resazurin fluorescence viability | inhibition, % at 10 µM | hit rate 9% among 200,000 | AID 1063, 2008; in the data active means inhibition above about 50%;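 further: promastigotes grown with compound for 44 hours at 28 °C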
L major 1uM – Leishmania major promastigote growth inhibition, confirmation, 1 µM repeat of primary hits; hit rate 13% among 1,100; AID 1258, 2008; inhibition, % at 1 µM; shares compounds with Lmaj promast; L. major promastigote growth, resazurin fluorescence, 48 h;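 active means inhibition above about 50% in both repeat tests, limit read from the data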
* marks the source's active call; other numbers are inactive results; nt = no result given. The entries come from a sample that favours hits as a whole.

SMILES | S1P4 ag | S1P3 antagonist | S1P4 antagonist | Mdm2 ligase inh | Lmaj promast | L major 1uM
CCOC1(OCC)C(c2ccc(Cl)cc2)C(C#N)(C#N)C1(OCC)OCC (configuration not stated) | 0 | nt | 16 | -2 | 100* | -3
CC(=O)NC(Cc1ccc(F)cc1)C(=O)NC1CCN(c2ncccc2[N+](=O)[O-])CC1 (configuration not stated) | -3 | -8 | -12 | -12 | -3 | nt
Clc1cccc(Nc2ncnc3ccc(Br)cc23)c1 | 2 | nt | -6 | -10 | 40 | nt
CN(C)/C=C/C(=O)c1cc(N2CCOCC2)ccc1[N+](=O)[O-] | 0 | 2 | 4 | 2 | -8 | nt
CCOC(=O)c1ccc(N2C(=O)CC(C(=O)OC)=C2C)cc1 | -2 | -19 | -17 | 13 | 86* | -7
COC(=O)c1ccc(CN(Cc2ccc(C(=O)OC)o2)C(C)(C)C)o1 | -1 | -10 | -8 | -4 | 97* | -12
COC(=O)c1ccc(-c2ccc(CNCC(O)c3ccccc3)o2)cc1 (configuration not stated) | -1 | -15 | -9 | -10 | 99* | 55*
CCCN(CCC)S(=O)(=O)c1ccc(C(=O)Nc2nnc(CSC)o2)cc1 | 0 | 5 | -10 | -7 | -3 | nt
Cc1ccc(-c2cc(C(F)F)nc(NCc3cccnc3)n2)cc1 | -2 | nt | -10 | 6 | 57* | 3
CCN(CC)S(=O)(=O)c1ccc(OC)c(NC(=O)Cn2cnc3c2c(=O)n(C)c(=O)n3C)c1 | 1 | -2 | -5 | -9 | 3 | nt
CCOC(=O)c1cc2oc(C(c3nnnn3C3CCCCC3)N3CCOCC3)cc2[nH]1 (configuration not stated) | -2 | nt | -20 | -1 | 82* | 3
CC(C)OC(=O)c1cccc(C(=O)OCc2ccco2)n1 | 0 | -6 | -3 | 2 | 50* | 9
CC(=O)/C=C/n1c(=S)oc2ccccc21 | -2 | 11 | 6 | 51* | 100* | 18
NNC(=O)/C(=C/c1cccs1)NC(=O)c1ccccc1Cl | 1 | -4 | -8 | -1 | -4 | nt
Cc1nc2c(O)cccc2cc1CO | 1 | -6 | -8 | 1 | nt | nt
Clc1ccc2[nH]cc(-c3nnnn3-c3ccc4ccccc4c3)c2c1 | 1 | nt | -21 | -12 | 99* | 86*
Clc1ccccc1CN1CCN(/N=C/C=C/c2ccco2)CC1 | 2 | -5 | -14 | -8 | nt | nt
O=C(OCc1c(Cl)cccc1Cl)c1ccncc1 | 0 | -1 | -12 | -13 | -3 | nt
O=C(CSc1nnc(NC(=O)C2CCCCC2)s1)NCc1ccco1 | 0 | 11 | 0 | -7 | -6 | nt
Cc1c(Br)c([N+](=O)[O-])nn1CCCC(=O)Nc1sc2c(c1C#N)CCC2 | 1 | -4 | -7 | -4 | 82* | -3
CCCCCCCC1CC(CSC(=N)N)OC1=O (configuration not stated) | 1 | nt | -6 | -2 | 100* | 8
C=CCNC(=O)C1(c2ccccc2)CC1(Cl)Cl (configuration not stated) | 3 | 3 | -21 | -1 | 34 | nt
COc1ccccc1/C=C/C(=O)OCc1nc2ccccc2c(=O)[nH]1 | -1 | -16 | -5 | -8 | 3 | nt
CC(C)(C)c1nn(-c2ccccc2)c2nc(Cl)c(C=O)cc12 | 0 | nt | 3 | -11 | 96* | 7
CC(=O)O[C@]1(C(C)=O)CC[C@H]2[C@@H]3C[C@H](C)C4=CC(=O)CC[C@]4(C)[C@H]3CC[C@@]21C | -2 | 7 | -14 | nt | 76* | -2
SMILES | S1P4 ag | S1P3 antagonist | S1P4 antagonist | Mdm2 ligase inh | Lmaj promast | L major 1uM
N#CC1=C(N)N(c2ncn[nH]2)C2=C(C(=O)CCC2)C1c1ccc(F)cc1 (configuration not stated) | -1 | -12 | 9 | -10 | -3 | nt
CN(C)CCOc1ccccc1Cc1ccccc1 | 0 | -6 | -23 | nt | 100* | 89*
Cc1cc(C=O)c2c(c1)C=CC1(Oc3ccccc3C(=O)N1C)O2 (configuration not stated) | 2 | nt | -12 | 5 | 100* | -9
Cc1cc(C)cc(NC(=S)NN)c1 | 1 | -10 | 2 | -2 | -2 | nt
O=C1C(=O)N(O)C2CCCCC2N1O (configuration not stated) | 1 | -9 | -15 | -10 | -4 | nt
COc1ccc(C(=O)/C=C/c2cn(CN3CCN(C)CC3)c3ccccc23)cc1 | 4 | nt | -3 | -8 | 93* | -5
O=C(CSC(=S)N1CCCCC1)Nc1ncc2c(n1)CCCC2=O | 2 | 3 | 9 | -12 | nt | nt
Cn1c(SCC(=O)NCc2cccs2)nnc1-c1ccc(O)cc1 | -1 | -10 | -12 | 0 | -10 | nt
COc1cccc(C2C(C(=O)c3ccco3)=C(O)C(=O)N2CCN(C)C)c1OC (configuration not stated) | 0 | -9 | -13 | -1 | 62* | -8
Cc1ccc(C[n+]2cccc(-c3ccccc3)c2)c(C)c1 | 1 | 4 | -9 | -1 | 91* | 3
CCc1cc2c(nc1CC)CCN(CC/C(C)=N/OC[C@H]1O[C@H](c3ccccc3)C=C[C@@H]1Oc1ccc(OC)cc1)C2 | 2 | 2 | 11 | nt | 67* | -4
CC(C)c1cc(C(=O)N/N=C/c2cccnc2)n[nH]1 | 0 | 8 | -27 | -11 | -4 | nt
COc1ccc(-c2[nH]nc3c2C(c2ccsc2)C(C#N)=C(N)O3)cc1 (configuration not stated) | 0 | nt | -10 | -12 | 36 | nt
C=CCc1ccc(OCCCCCN2CCOCC2)c(OC)c1 | 2 | 12 | -9 | -5 | 100* | 58*
N#CC1=C(N)OC2=C(C(=O)CCC2)C12C(=O)N1CCCc3cccc2c31 (configuration not stated) | 2 | nt | -10 | 4 | 60* | -14
COc1ccccc1C/C(N)=N/OC(=O)c1cccc([N+](=O)[O-])c1 | 1 | nt | -55 | -16 | 7 | nt
c1ccc(CNc2nc(-c3cccs3)nc3ccccc23)cc1 | 1 | -7 | -5 | -6 | 99* | 59*
CCN(CC)CCOC(c1ccccc1)c1ccc(C)cc1 (configuration not stated) | -1 | -4 | -7 | -5 | 96* | 74*
COc1ccc(S(=O)(=O)C(C#N)c2nc3ccccc3nc2N2CCCC(C)C2)cc1 (configuration not stated) | -1 | 2 | -14 | -4 | -5 | nt
CCn1c(=O)n(CC)c2cc(N)ccc21 | 1 | -56 | -17 | 6 | -4 | nt
COc1ccc(Cn2c(-c3ccc(OC)cc3)nc3ccccc32)cc1 | 1 | nt | -5 | -7 | 62* | 63*
O=c1c2ccccc2nc(SCc2cc([N+](=O)[O-])cc3c2OCOC3)n1-c1ccccc1 | 0 | -6 | -25 | -33 | 5 | nt
CCOc1ccc(NC(=O)c2cn(-c3ccc(OCC)cc3)c(=O)c3cc(OC)c(OC)cc23)cc1 | 1 | nt | -13 | -16 | 89* | -9
NC(=O)NOCc1ccc(Cl)cc1Cl | 2 | -3 | -5 | -2 | 3 | nt
